Reference: PubChem BioAssay
Calls of active or inactive are those of the source. Cut-off read from the data, not from the text of the source, unless noted: active = inhibition above about 30%; inactive = the rest.

Key:
[1] = Her2 expression decrease, cell viability multiplex – SKBR3 breast tumor cells, AlphaScreen, ATP viability, primary screen (AID 461;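 active = Her2 level under about 52% in both replicate screens, with viability over 70% of control, limit read from the data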;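 for Her2 level: lower value means less Her2 protein in the cells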;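 for viability: percent of carrier control wells set as 100% viability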); settings: SKBR3 Her2 protein level, 18-24 h, measured here: SKBR3 viability, ATP luminescence, at 10 µM
[2] = biological target: Receptor tyrosine-protein kinase erbB-2 (Homo sapiens) (UniProt P04626); assay: as above; settings: 18-24 h, at 10 µM, stronger effect = lower value
Receptor tyrosine-protein kinase erbB-2 (Homo sapiens), sequence (P04626 whole entry, looked up): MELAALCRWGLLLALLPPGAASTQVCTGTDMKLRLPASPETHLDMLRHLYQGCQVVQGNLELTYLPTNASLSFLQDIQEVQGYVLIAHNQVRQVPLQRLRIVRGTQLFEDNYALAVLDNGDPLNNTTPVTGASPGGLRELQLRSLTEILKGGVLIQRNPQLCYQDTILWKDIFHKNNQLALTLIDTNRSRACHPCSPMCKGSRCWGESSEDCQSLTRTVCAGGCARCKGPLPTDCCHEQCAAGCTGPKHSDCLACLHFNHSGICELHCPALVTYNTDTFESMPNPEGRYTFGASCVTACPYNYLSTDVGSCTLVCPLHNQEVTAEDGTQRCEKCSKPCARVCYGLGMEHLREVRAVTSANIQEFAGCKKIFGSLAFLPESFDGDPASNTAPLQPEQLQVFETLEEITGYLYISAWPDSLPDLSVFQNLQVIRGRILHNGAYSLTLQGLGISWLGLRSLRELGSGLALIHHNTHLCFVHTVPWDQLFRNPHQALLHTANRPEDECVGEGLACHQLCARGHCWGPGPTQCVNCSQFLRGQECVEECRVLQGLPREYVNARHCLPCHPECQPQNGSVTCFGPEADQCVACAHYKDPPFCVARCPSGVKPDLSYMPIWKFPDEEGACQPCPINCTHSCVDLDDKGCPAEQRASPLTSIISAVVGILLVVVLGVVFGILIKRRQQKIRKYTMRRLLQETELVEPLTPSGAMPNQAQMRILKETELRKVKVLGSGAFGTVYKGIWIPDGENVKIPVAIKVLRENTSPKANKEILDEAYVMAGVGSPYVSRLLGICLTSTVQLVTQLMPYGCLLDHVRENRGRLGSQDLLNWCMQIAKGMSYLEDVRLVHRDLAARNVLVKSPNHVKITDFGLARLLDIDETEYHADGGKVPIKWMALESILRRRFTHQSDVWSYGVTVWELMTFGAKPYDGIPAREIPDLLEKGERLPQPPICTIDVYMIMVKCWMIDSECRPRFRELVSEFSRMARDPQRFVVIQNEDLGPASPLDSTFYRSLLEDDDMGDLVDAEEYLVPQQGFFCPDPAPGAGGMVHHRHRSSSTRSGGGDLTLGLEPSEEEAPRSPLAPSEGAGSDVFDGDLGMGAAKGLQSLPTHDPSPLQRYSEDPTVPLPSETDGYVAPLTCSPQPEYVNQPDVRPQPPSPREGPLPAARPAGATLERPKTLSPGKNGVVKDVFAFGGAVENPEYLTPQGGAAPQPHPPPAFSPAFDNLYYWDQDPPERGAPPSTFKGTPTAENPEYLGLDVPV

[3] = reduced viability of SK-BR-3 breast cancer cells – cell-based, 24 h, human, pilot screen (AID 572;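 active = viability at or below 10% of carrier control in both of two separate runs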;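 note: compound exposure lasted between 18 and 24 h rather than exactly 24 h; 100% = carrier-treated control wells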); settings: SK-BR-3 viability, CellTiter-Glo luminescence, at 10 µM, stronger effect = lower value
[4] = HUVEC growth inhibition – cell-based, human, primary screen (AID 575;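 active = viability at or below 30% in both replicate assays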;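 note: 100% = median of untreated cell wells with 0.1% DMSO on each plate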); settings: HUVEC proliferation, CellTiter-Glo luminescence, 72 h; at 10 µM; stronger effect = lower value
How it was run: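 system = HUVEC primary cells | amount = 1250 cells/well | buffer or medium = supplemented EBM, 2% fetal bovine serum | dosing = single-point 10 µM, DMSO 0.1% final | times = 72 h compound incubation | detection = CTG luminescence | read-out = % viability relative to median vehicle-well signal on each plate | control set = vehicle and MePR control wells | format = collagen-coated 384-well format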

[5] = H69AR cell proliferation blockers – human, duplicate replicates, primary screen (AID 580;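 active = viability at or under a set limit in both replicates, limit being median viability minus 3 SD, cut at about 48% in these data, passing the limit was not always enough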;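 note: 100% = mean luminescence of untreated wells and 0% = no signal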); settings: H69AR lung tumor cells viability, ATP luminescence, 72 h; at 10 µM; stronger effect = lower value
[6] = MRP1 drug-resistance reversers in H69AR cells – cell-based, doxorubicin co-treatment, pilot screen (AID 601;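 active = viability loss from added drug above about 55%, and viability with drug at most 40%, in both replicates, limit read from the data, passing the limit was not always enough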); settings: CellTiter-Glo, 72 h, at 10 µM; for differential viability (reversal): stronger effect = higher value
[7] = yeast transport mutant growth inhibition pilot in 384-well plates, post-Golgi transport modulator project (AID 636; in the data active = inhibition above about 31%); settings: absorbance 615 nm, about 18 h, stronger effect = higher value
[8] = growth suppression of yeast trafficking mutant, preliminary HTS, modulators of trafficking downstream of Golgi apparatus project, 1536-format plate, OD 615 nm (AID 637); settings: yeast transport mutant growth, absorbance 615 nm, 18 h; stronger effect = higher value
[9] = H69AR cells + 2 uM doxorubicin, measured here: viability with 2 uM doxorubicin, stronger effect = lower value
[10] = H69AR cells, compound alone cytotoxicity

| Structure (SMILES) | viability [1] [%] | Her2 level [2] | viability [3] | viability [4] | viability [5] | differential viability (reversal) ([6]; H69AR cells + 2 uM doxorubicin) | viability [6, 9] [%] | viability [6, 10] [%] | inhibition [7] | inhibition [8] |
| --- | --- | --- | --- | --- | --- | --- | --- | --- | --- | --- |
| COc1ccc(CN(C(=O)c2cccs2)c2nccs2)cc1OC | 74 | 68.5% (inactive) | 74% (inactive) | 90.4% (inactive) | 94.6% (inactive) | -4.98% (inactive) | 99.6 | 94.6 | -4.46% (inactive) | -0.98% (inactive) |
| COc1ccccc1-c1noc(-c2cccnc2)n1 | 94 | 102% (inactive) | 94% (inactive) | 117% (inactive) | 92.3% (inactive) | 0.91% (inactive) | 91.4 | 92.3 | -2.89% (inactive) | -0.66% (inactive) |
| O=C(O)C1CC(=O)N(c2ccc(OCc3ccccc3Cl)cc2)C1 (stereo not given) | 83 | 92.5% (inactive) | 83% (inactive) | 95.9% (inactive) | 90% (inactive) | 8.43% (inactive) | 81.6 | 90 | 0% (inactive) | 17.8% (inactive) |
| COc1ccc2cc(CN(CCO)C(=O)c3ccccc3F)c(=O)[nH]c2c1 | 106 | 126% (inactive) | 106% (inactive) | 96.9% (inactive) | 95.3% (inactive) | 8.58% (inactive) | 86.7 | 95.3 | 2.86% (inactive) | -8.33% (inactive) |
| COc1ccc2cc(C(=O)NCc3ccco3)c(=Nc3ccc(C(=O)O)cc3)oc2c1 | 68 | 83% (inactive) | 68% (inactive) | 77.4% (inactive) | 55% (inactive) | -14.1% (inactive) | 69.1 | 55 | -5% (inactive) | -1% (inactive) |
| COCCN(C(=O)c1csnn1)C(C(=O)NC1CCCCC1)c1cccs1 (stereo not given) | 100 | 89% (inactive) | 100% (inactive) | 94.7% (inactive) | 98.9% (inactive) | 11% (inactive) | 87.9 | 98.9 | -7.6% (inactive) | 2.86% (inactive) |
| CCOC(=O)Cn1c(S(=O)(=O)Cc2ccccc2)nc2ccccc21 | 86 | 89.5% (inactive) | 86% (inactive) | 103% (inactive) | 91.5% (inactive) | 4.28% (inactive) | 87.2 | 91.5 | -0.13% (inactive) | -3% (inactive) |
| O=C(CN1C(=O)c2ccccc2C1=O)Nc1ccccc1C(=O)N1CCCC1 | 83 | 90.5% (inactive) | 83% (inactive) | 96% (inactive) | 109% (inactive) | 19.7% (inactive) | 89 | 109 | -3.78% (inactive) | 1.59% (inactive) |
